Data published in ChEMBL document CHEMBL2429843 (J Med Chem, 2013).
Activity calls are given as the source filed them. No cut-off for these calls is given here.

Legend:
[1] = Selectivity ratio of IC50 for Staphylococcus aureus TrmD to IC50 for Escherichia coli TrmD
[2] = Selectivity ratio of IC50 for Escherichia coli TrmD to IC50 for Pseudomonas aeruginosa TrmD
[3] = Inhibition of Pseudomonas aeruginosa TrmD using S-[methyl-3H] adenosyl-L-methionine as substrate assessed as leucine-tRNA methylation after 1 hr by scintillation proximity assay
How it was run: (§1)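 Radiometric SPA: TrmD in 50 mM HEPES pH 7.5 with 5 mM MgCl2 (E. coli and K. pneumoniae 10 nM, S. aureus 10 nM, P. aeruginosa 5 nM, H. influenzae 4 nM in enzyme reagent), mixed 1:1 with a reagent of 0.05 μM [3H]SAM, 2 μM unlabelled SAM and 2 μM synthetic E. coli leucine-tRNA. Compounds are 2-fold serial DMSO dilutions. Incubation is 1 h at room temperature.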

Klebsiella pneumoniae = experiment: Inhibition of Klebsiella pneumoniae TrmD using S-[methyl-3H] adenosyl-L-methionine as substrate assessed as leucine-tRNA methylation after 1 hr by scintillation proximity assay; how it was run: as §1
[4] = Inhibition of Acinetobacter baumannii TrmD using S-[methyl-3H] adenosyl-L-methionine as substrate assessed as leucine-tRNA methylation after 1 hr by scintillation proximity assay
[5] = Inhibition of Haemophilus influenzae TrmD using S-[methyl-3H] adenosyl-L-methionine as substrate assessed as leucine-tRNA methylation after 1 hr by scintillation proximity assay; how it was run: as §1
[6] = Inhibition of Staphylococcus aureus TrmD using S-[methyl-3H] adenosyl-L-methionine as substrate assessed as leucine-tRNA methylation after 1 hr by scintillation proximity assay; how it was run: as §1
[7] = Inhibition of Escherichia coli TrmD using S-[methyl-3H] adenosyl-L-methionine as substrate assessed as leucine-tRNA methylation after 1 hr by scintillation proximity assay; how it was run: as §1
[8] = Selectivity ratio for Escherichia coli TrmD over human SET7/9
[9] = Selectivity ratio for Escherichia coli TrmD over human PRMT1
[10] = target: T1, Histone-lysine N-methyltransferase SETD7 (Homo sapiens) (UniProt Q8WTS6); experiment: Inhibition of human SET7/9 at 20 uM relative to control
T1 sequence (whole entry): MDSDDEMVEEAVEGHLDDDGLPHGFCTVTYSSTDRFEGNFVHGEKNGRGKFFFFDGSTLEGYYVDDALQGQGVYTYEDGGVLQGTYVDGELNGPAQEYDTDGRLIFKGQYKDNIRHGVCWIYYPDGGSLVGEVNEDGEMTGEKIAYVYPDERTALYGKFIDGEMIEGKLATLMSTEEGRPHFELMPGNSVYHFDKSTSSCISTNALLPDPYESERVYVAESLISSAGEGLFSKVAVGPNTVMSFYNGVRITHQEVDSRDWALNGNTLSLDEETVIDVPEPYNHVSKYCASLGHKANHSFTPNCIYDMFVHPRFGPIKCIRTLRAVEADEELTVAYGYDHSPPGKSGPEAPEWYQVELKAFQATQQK

[11] = target: Protein arginine N-methyltransferase 1 (Homo sapiens) (UniProt Q99873); experiment: Inhibition of human PRMT1 at 20 uM relative to control
Chain of Protein arginine N-methyltransferase 1 (Homo sapiens) (Q99873 whole entry, looked up): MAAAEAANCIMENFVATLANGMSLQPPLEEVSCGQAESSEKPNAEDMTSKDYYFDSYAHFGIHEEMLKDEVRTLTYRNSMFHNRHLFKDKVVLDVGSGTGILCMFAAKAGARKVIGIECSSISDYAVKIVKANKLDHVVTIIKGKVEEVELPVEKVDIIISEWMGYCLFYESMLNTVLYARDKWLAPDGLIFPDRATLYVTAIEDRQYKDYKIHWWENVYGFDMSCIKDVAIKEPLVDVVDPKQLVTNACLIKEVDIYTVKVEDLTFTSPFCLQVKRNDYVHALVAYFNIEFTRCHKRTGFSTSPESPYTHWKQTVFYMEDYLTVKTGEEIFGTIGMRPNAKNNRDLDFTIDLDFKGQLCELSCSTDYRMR

[12] = target: T1, Histone-lysine N-methyltransferase SETD7 (Homo sapiens); experiment: Inhibition of human SET7/9
[13] = Aqueous solubility of the compound; format: physicochemical; details: buffer
[14] = Dissociation constant, pKa of the compound; format: physicochemical

SMILES	IC50 [5] [µM]	IC50 [6] [µM]	IC50 [7] [µM]	other results
O=C(NCc1ccc(CN2CC[C@@H](O)C2)cc1)c1csc2nc[nH]c(=O)c12	0.42	2.7	0.29	Ratio IC50 [1]: 5; Ratio IC50 [2]: 10; IC50 [3]: 0.063 µM; IC50 (Klebsiella pneumoniae): 0.51 µM; IC50 [4]: 0.24 µM
O=C(NCc1ccc(CO)cc1)c1csc2nc[nH]c(=O)c12	10	38	5.9	–
O=C(NCc1ccc(CN2CC[C@H](O)C2)cc1)c1csc2nc[nH]c(=O)c12	0.6	6.3	0.4	Ratio IC50 [1]: 5; Ratio IC50 [2]: 10; IC50 [3]: 0.12 µM; IC50 (Klebsiella pneumoniae): 0.63 µM; IC50 [4]: 0.63 µM
NC1CN(Cc2ccc(CNC(=O)c3csc4nc[nH]c(=O)c34)cc2)C1	0.33	1.8	0.33	Ratio IC50 [1]: 5; Ratio IC50 [2]: 10; IC50 [3]: 0.25 µM; IC50 (Klebsiella pneumoniae): 1.3 µM; IC50 [4]: 1.3 µM
Cc1ccc(-c2csc3ncnc(O)c23)cc1	1.7	62	6.9	–
N=C(N)c1ccc(CNC(=O)c2csc3nc[nH]c(=O)c23)cc1	1.1	5.5	0.9	–
CN(C)Cc1ccc(CNC(=O)c2csc3nc[nH]c(=O)c23)cc1	1.2	27	1.8	–
O=C(NCc1ccccn1)c1csc2nc[nH]c(=O)c12	8	> 200	139	–
C[C@H](NC(=O)c1csc2nc[nH]c(=O)c12)c1ccccc1	> 200	> 200	> 200	–
O=C(NCc1ccc(CN2CCNCC2)cc1)c1csc2nc[nH]c(=O)c12	1.6	7.6	0.89	Selectivity ratio [8]: 50; Selectivity ratio [9]: 50; inhibition [10]: < 10%; inhibition [11]: < 10%
O=c1[nH]cnc2scc(C3CCNC3)c12 (configuration not stated)	> 200	> 200	> 200	–
O=C(NCc1ccc(CNCCO)cc1)c1csc2nc[nH]c(=O)c12	1.2	1.8	0.89	–
CC(=O)N1CCC(c2csc3nc[nH]c(=O)c23)C1 (configuration not stated)	> 200	> 200	> 200	–
Nc1ncnc2c1ncn2[C@@H]1O[C@H](C[C@@H](N)CC[C@H](N)C(=O)O)[C@@H](O)[C@H]1O [SINEFUNGIN]	1.9	160	11	inhibition [12]: Active
O=C1CN(Cc2ccc(CNC(=O)c3csc4nc[nH]c(=O)c34)cc2)CCN1	9.3	22	2.8	–
O=C(NCc1ccc(CN2CCN(CCO)CC2)cc1)c1csc2nc[nH]c(=O)c12	1.6	14	0.47	–
NCC1CCC(CNC(=O)c2csc3nc[nH]c(=O)c23)CC1 (configuration not stated)	1.8	12	4.9	–
O=C(NCc1ccccc1)c1csc2nc[nH]c(=O)c12	2.6	64	6.5	–
O=C(NCc1ccncc1)c1csc2nc[nH]c(=O)c12	8.2	72	19	–
Cc1cccc2nc[nH]c(=O)c12	–	–	–	solubility [13]: > 500 µM
CCCNCc1ccc(CNC(=O)c2csc3nc[nH]c(=O)c23)cc1	1	6.6	1	–
COc1ccc(-c2n[nH]c(N)n2)cc1	–	–	–	solubility [13]: > 500 µM
O=C(NCc1ccc(CN2CCCC2)cc1)c1csc2nc[nH]c(=O)c12	1.1	4.7	0.67	–
NCCNCc1ccc(CNC(=O)c2csc3nc[nH]c(=O)c23)cc1	0.33	7.4	0.44	Selectivity ratio [8]: 50; Selectivity ratio [9]: 50; inhibition [10]: < 10%; inhibition [11]: < 10%; Ratio IC50 [1]: 5; Ratio IC50 [2]: 10; IC50 [3]: 0.044 µM; IC50 (Klebsiella pneumoniae): 0.61 µM; IC50 [4]: 0.74 µM

SMILES	IC50 [5] [µM]	IC50 [6] [µM]	IC50 [7] [µM]	other results
NC(=O)c1ccc(CNC(=O)c2csc3nc[nH]c(=O)c23)cc1	7.1	25	4.7	–
O=c1[nH]cnc2sccc12	144	1340	120	–
O=c1[nH]cnc2[nH]cc(-c3ccccc3)c12	17	2.3	98	–
O=C(NCc1ccc(CNCc2ncc[nH]2)cc1)c1csc2nc[nH]c(=O)c12	1.5	8.2	0.52	Selectivity ratio [8]: 50; pKa [14]: 6.5; Selectivity ratio [9]: 50; inhibition [10]: < 10%; inhibition [11]: < 10%; Ratio IC50 [1]: 5; Ratio IC50 [2]: 10; IC50 [3]: 0.067 µM; IC50 (Klebsiella pneumoniae): 0.31 µM; IC50 [4]: 0.23 µM
CN(Cc1ccccc1)C(=O)c1csc2nc[nH]c(=O)c12	> 200	> 200	> 200	–
N=C(NCc1ccc(CNC(=O)c2csc3nc[nH]c(=O)c23)cc1)NC1CC1	0.49	2.9	0.19	Selectivity ratio [8]: 50; Selectivity ratio [9]: 50; inhibition [10]: < 10%; inhibition [11]: < 10%
COCCNCc1ccc(CNC(=O)c2csc3nc[nH]c(=O)c23)cc1	1.7	12	1.3	–
O=C(NCc1ccc(CN2CCC(O)CC2)cc1)c1csc2nc[nH]c(=O)c12	1.3	7.3	0.44	Selectivity ratio [8]: 50; Selectivity ratio [9]: 50; inhibition [10]: < 10%; inhibition [11]: < 10%
C[C@@H](NC(=O)c1csc2nc[nH]c(=O)c12)c1ccccc1	49	> 200	123	–
c1ccc2[nH]c(-c3cnco3)cc2c1	–	–	–	solubility [13]: > 500 µM
NCCN1CCN(Cc2ccc(CNC(=O)c3csc4nc[nH]c(=O)c34)cc2)CC1	0.44	2.7	0.4	Selectivity ratio [8]: 50; Selectivity ratio [9]: 50; inhibition [10]: < 10%; inhibition [11]: < 10%
NC1CCCN(Cc2ccc(CNC(=O)c3csc4nc[nH]c(=O)c34)cc2)C1 (configuration not stated)	0.66	5.2	0.33	Selectivity ratio [8]: 50; Selectivity ratio [9]: 50; inhibition [10]: < 10%; inhibition [11]: < 10%
Oc1ncnc2scc(-c3ccccc3)c12	4.7	11	17	–
O=c1[nH]cnc2[nH]nc(-c3ccccc3)c12	30	1.4	> 200	–
O=c1[nH]cnc2onc(-c3ccccc3)c12	1.1	6.7	4.8	solubility [13]: > 500 µM
Cn1cc(-c2csc3nc[nH]c(=O)c23)cn1	0.67	34	2.1	–
O=C(NCc1ccc(-c2ccccc2)cc1)c1csc2nc[nH]c(=O)c12	64	105	33	–
O=c1[nH]cnc2ccc(-c3ccccc3)cc12	11	> 200	–	–
Cc1[nH]c2c(=O)n(C3CCNCC3)ccc2c1Cl	–	–	–	solubility [13]: > 500 µM
NCc1ccc(CNC(=O)c2csc3nc[nH]c(=O)c23)cc1	0.56	4.3	0.91	Selectivity ratio [8]: 50; pKa [14]: 14.4; Selectivity ratio [9]: 50; inhibition [10]: < 10%; inhibition [11]: < 10%; Ratio IC50 [1]: 5; Ratio IC50 [2]: 10; IC50 [3]: 0.098 µM; IC50 (Klebsiella pneumoniae): 0.83 µM; IC50 [4]: 0.61 µM
O=C(NCc1cccnc1)c1csc2nc[nH]c(=O)c12	3.6	73	11	–
NC1CCN(Cc2ccc(CNC(=O)c3csc4nc[nH]c(=O)c34)cc2)CC1	0.33	1.2	0.18	Selectivity ratio [8]: 50; Selectivity ratio [9]: 50; inhibition [10]: < 10%; inhibition [11]: < 10%; Ratio IC50 [1]: 5; Ratio IC50 [2]: 10; IC50 [3]: < 0.039 µM; IC50 (Klebsiella pneumoniae): 0.35 µM; IC50 [4]: 0.58 µM
O=c1[nH]cnc2scc(C3CCCC3)c12	16	21	52	–
